In assay [1] the target is Protein kinase C delta type (Homo sapiens) (UniProt Q05655). Briefly: Inhibition of PKCdelta in human Caco-2 cells assessed as reduction in protein phosphorylation at Ser664 residue at 1 ug/ml incubated for 48 hrs by Western blot analysis. The assay is classed as cell-based. As to conditions: dose 1.0 µg/ml. For orientation: Immunoblotting shows a protein as a band on a membrane.

Assay [2] has the same target. In words: Inhibition of PKCdelta in human Caco-2 cells assessed as ratio of phosphorylated PKCdelta at Ser664 residue to total PKCdelta level at 1 ug/ml preincubated for 15 mins with PKCalpha inhibitor, Go6976 followed by compound addition and measured after 48 hrs by Western blot analysis (reference value: 0.94). In kind it is cell-based. The following applies: dose 1.0 µg/ml. Summed up: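 Caco-2 cells were given 0.2 µM Gö6976 for 15 min, then compound at 1 µg/mL for 48 h. Lysates (30 µg protein) were blotted for pSer664-PKCδ and total PKCδ with actin loading control, and the pSer664/total PKCδ ratio was quantified. Data are from one experiment.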

Assay [3] concerns the target T1, Protein kinase C zeta type (Homo sapiens) (UniProt Q05513).
T1 sequence (whole entry): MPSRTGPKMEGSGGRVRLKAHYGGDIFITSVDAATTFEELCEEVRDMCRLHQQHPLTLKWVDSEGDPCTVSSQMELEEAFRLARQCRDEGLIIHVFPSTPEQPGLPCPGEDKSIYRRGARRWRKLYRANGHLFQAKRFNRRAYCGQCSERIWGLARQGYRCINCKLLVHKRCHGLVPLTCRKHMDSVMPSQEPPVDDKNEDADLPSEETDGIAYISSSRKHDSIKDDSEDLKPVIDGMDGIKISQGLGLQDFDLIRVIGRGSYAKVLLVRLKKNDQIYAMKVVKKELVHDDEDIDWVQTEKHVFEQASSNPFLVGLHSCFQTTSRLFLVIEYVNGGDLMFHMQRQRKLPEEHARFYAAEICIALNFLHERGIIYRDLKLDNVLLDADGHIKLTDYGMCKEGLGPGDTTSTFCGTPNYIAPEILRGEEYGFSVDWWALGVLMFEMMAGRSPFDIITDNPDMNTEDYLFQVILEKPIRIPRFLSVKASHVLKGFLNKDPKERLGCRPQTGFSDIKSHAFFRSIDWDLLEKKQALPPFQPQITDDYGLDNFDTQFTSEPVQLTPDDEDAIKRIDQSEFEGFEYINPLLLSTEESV
Briefly: Activation of PKCzeta in human Caco-2 cells assessed as increase in phosphorylation at Thr410 residue at 1 ug/ml measured after 48 hrs by Western blot analysis. As to conditions: filed as activator, dose 1.0 µg/ml. The assay is classed as cell-based. In a few lines:
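Caco-2 cells (0.25 × 10^6/well) were pretreated or not with 2.5 µM CRT0066854 for 30 min, then treated at 1 µg/mL for 48 h. Lysis buffer was pH 7.4 Tris/NaCl/0.1% Triton/EDTA with protease and phosphatase inhibitors. 30 µg protein was run on 4–15% SDS-PAGE, blotted and probed overnight at 4°C for pThr410-PKCζ and total PKCζ, with HRP/ECL detection.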

Assay [4] concerns the target Protein kinase C delta type (Homo sapiens) (UniProt Q05655). Briefly: Inhibition of PKCdelta in human Caco-2 cells assessed as ratio of phosphorylated PKCdelta at Ser664 residue to total PKCdelta level at 1 ug/ml incubated for 48 hrs by Western blot analysis (reference value: 0.77). The assay is classed as cell-based. The following applies: dose 1.0 µg/ml.
For assay [5], the target named is T1, Protein kinase C zeta type (Homo sapiens). In words: Activation of PKCzeta in human Caco-2 cells assessed as increase in colocalization of PKCzeta and actin in dense cell aggregates at 1 ug/ml measured after 48 hrs by immunostaining analysis. In kind it is cell-based. As to conditions: filed as activator, dose 1.0 µg/ml. In a few lines:
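Caco-2 cells were seeded at 40 000/well and treated for 48 h as in the viability assay. They were fixed in 3.7% PFA for 20 min and permeabilised in HBSS/0.5% Triton X100/1% BSA. Anti-PKCζ (1/50) or anti-PKCα (1/200) was applied overnight at 4°C, then Alexa 488 secondary for 45 min. Phalloidin and Hoechst counterstained the cells before confocal imaging; PKCα signal was quantified by immunofluorescence.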

Assay [6] relates to Zika virus. Briefly: Antiviral activity against ZIKV expressing GFP reporter gene measured 24 hrs post infection. In kind it is functional, organism-based. Summed up:
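Cells in 96-well plates were exposed to serial concentrations starting at 50 µg/mL and infected with GFP-reporter Zika virus at MOI 1. At 24 h post-infection, cells were fixed in 3.7% PFA and GFP-positive cells were counted by flow cytometry.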

Assay [7] concerns Caco-2. In words: Induction of morphological changes in human Caco-2 cells assessed as effect on cellular aggregation at 1 ug/ml preincubated for 30 mins with CRT0066854 hydrochloride followed by compound addition and measured after 48 hrs by Hoechst 3342 and phalloidin staining based confocal microscopic analysis. As to conditions: dose 1.0 µg/ml. In kind it is functional, cell-based. Summed up: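 CRT0066854 hydrochloride (2.5 µM) was added to Caco-2 cells 30 min before compound at 1 µg/mL. After 48 h, nuclei and actin cytoskeleton were labelled and confocal views taken with a 20X objective; duplicates from one experiment.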

The source made the active and inactive calls. The rule behind the calls is not given here.

Chain of Protein kinase C delta type (Homo sapiens) (Q05655 whole entry, looked up): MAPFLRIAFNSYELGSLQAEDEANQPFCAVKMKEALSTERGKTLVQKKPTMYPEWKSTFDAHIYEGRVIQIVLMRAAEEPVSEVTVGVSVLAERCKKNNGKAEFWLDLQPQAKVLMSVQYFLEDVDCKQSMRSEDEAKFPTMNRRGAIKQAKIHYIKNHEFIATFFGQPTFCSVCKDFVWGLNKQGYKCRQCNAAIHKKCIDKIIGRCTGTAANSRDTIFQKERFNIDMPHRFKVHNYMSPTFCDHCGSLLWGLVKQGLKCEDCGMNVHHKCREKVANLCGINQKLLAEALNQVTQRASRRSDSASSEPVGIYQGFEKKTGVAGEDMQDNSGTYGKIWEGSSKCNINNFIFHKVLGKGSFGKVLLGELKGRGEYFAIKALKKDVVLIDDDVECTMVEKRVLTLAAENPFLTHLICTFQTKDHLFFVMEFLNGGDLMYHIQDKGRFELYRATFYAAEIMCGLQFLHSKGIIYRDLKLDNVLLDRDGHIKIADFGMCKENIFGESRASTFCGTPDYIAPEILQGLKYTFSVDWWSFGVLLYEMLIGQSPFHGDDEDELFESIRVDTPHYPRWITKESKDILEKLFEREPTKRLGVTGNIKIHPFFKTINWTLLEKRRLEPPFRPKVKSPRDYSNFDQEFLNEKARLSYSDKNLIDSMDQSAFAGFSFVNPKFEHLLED

Broadly, the IC50 is the midpoint of a concentration-inhibition curve. Lower therefore signals greater potency in that assay. Turning to `C=C(C)[C@]12C[C@@H](C)[C@@]34O[C@](/C=C/C=C/CCCCCCCCC)(O[C@@H]1[C@@H]3[C@@H]1O[C@]1(CO)[C@@H](O)[C@]1(O)C(=O)C(C)=C[C@H]14)O2`, the inhibition result in assay [1] was “Active”. Besides, the Ratio in assay [2] amounted to 0.68; in assay [4] it was 0.73. Moreover, the outcome in assay [3] and in assay [5] was Active. The same compound had an IC50 in assay [6] of more than 50 µM.

For `C=C(C)[C@]12C[C@@H](C)[C@@]34O[C@](/C=C/[C@@H]5O[C@H]5CCCCCCCCC)(O[C@@H]1[C@@H]3[C@@H]1O[C@]1(CO)[C@@H](O)[C@]1(O)C(=O)C(C)=C[C@H]14)O2`, the result in assay [7] was inactive.
